# Screens (PubChem)
# DAGLB inh – blocks human DAGLB lipase activity; HEK293T DAGLB membrane lysate, EnzChek fluorogenic substrate; hit rate 0.059% among 340,000; inhibition, % at 5.17 µM; Q8NCG7; in the data active means inhibition above about 34%;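 further: 0% = enzyme with vehicle and 100% = wells lacking enzyme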
# TAAR1 ag – human TAAR1 agonism; hit rate 0.99% among 360,000; CHO RD-HGA16 TAAR1, Fluo-8 calcium fluorescence; vehicle wells 0%, saturating PEA agonist 100%; activation, % at 3 µM;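 active means activation above the mean activation of all test compounds in the run plus 3 SD, cut at about 38% in these data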
# Target sequence (Q96RJ0 whole entry, looked up): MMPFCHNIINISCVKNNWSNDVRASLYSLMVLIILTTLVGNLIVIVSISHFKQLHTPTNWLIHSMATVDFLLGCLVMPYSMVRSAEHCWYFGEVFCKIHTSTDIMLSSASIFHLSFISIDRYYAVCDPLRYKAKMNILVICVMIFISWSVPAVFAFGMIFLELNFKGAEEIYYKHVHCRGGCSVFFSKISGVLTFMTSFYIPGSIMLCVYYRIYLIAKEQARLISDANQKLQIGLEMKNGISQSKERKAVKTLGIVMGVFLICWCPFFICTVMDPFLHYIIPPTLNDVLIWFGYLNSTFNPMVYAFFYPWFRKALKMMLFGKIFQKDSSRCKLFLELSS
#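 Test system: RD-HGA16 (CHO) cells co-expressing Gα16 and hTAAR1 | Doses: Single dose, 3 µM | Schedule: 17-24 h seeding, 75 min 37 °C dye, 30 min RT | Evaluation: % activation from peak over basal fluorescence ratio, DMSO-to-PEA scaled | Technique: Kinetic Fluo-8 calcium fluorescence | Benchmarks: Low control DMSO, high control PEA (EC100)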
# GPR7 antagonist – human neuropeptides B/W receptor 1 antagonism; P48145; GPR7-expressing cells, fluorescence antagonist assay; inhibition, % at 4.4 µM; hit rate 1.1% among 290,000; AID 1861; in the data active means inhibition above about 16%, passing the limit was not always enough;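 further: cells stimulated with the agonist NPW; 0% = agonist with vehicle and 100% = vehicle without agonist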
# Target sequence (P48145 whole entry, looked up): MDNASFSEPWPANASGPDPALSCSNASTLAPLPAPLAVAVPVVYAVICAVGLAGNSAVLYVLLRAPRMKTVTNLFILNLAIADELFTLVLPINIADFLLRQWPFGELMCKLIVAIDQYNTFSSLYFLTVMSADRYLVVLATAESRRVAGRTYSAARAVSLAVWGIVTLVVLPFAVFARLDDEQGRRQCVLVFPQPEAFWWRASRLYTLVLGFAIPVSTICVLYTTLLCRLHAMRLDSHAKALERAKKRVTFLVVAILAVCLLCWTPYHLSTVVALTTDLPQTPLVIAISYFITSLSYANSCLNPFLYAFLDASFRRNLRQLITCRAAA
# TAAR1 antag – antagonists of human TAAR1 | Q96RJ0 | CHO RD-HGA16 TAAR1, Fluo-8 calcium fluorescence, antagonist | inhibition, % at 3 µM | hit rate 1.5% among 360,000 | AID 624466;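 active means inhibition above a per-plate cutoff, the mean inhibition of test compounds on that plate plus 3 SD, cut at about 49% in these data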;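 further: 0% = DMSO plus EC80 beta-PEA response and 100% = DMSO alone without agonist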
#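 Test system: CHO RD-HGA16 cells bearing hTAAR1 | Reagent: β-PEA, EC80 | Compound dosing: 3 µM, single point | Schedule: Dye loading 75 min at 37 °C, then 30 min room temperature | Signal: Calcium fluorescence with Fluo-8 | Evaluation: Percent inhibition of PEA-evoked calcium signal, max/basal emission ratio | Control set: DMSO-only wells and EC80 β-PEA-stimulated wells | Repeats: Singlicate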
# MPTP inh – blocks calcium-induced mitochondrial swelling; inhibition, % at 10 µM; hit rate 1.4% among 360,000; isolated mouse mitochondria, Ca2+ swelling absorbance, 30 min;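 active means inhibition of 50% or more, scaled per plate between neutral and stimulator controls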;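 further: 0% = DMSO wells given calcium and 100% = 1 mM EGTA wells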
# MPTP counter – membrane potential counter-screen of mitochondrial pore inhibitors; shares compounds with MPTP inh; AID 624504; hit rate 78% among 5,000; inhibition, % at 10 µM; isolated mitochondria, Rhodamine 123 fluorescence; in the data active means inhibition above about 22%;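 further: 0% = DMSO vehicle and 100% = positive control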
# MPTP swell DR – MPTP inhibition, dose response swelling confirmation; IC50, µM; hit rate 58% among 780; isolated mitochondria swelling, absorbance; shares compounds with MPTP inh; in the data active means IC50 below about 20 µM
# MPTP cs DR – active in counter-screen for permeability transition pore inhibitors; shares compounds with MPTP inh; isolated mitochondria counterscreen, fluorescence read-out; IC50, µM; hit rate 49% among 780; in the data active means IC50 below about 80 µM
# Active calls of the source: *; i = inactive; / = no result shown; + = active, no number. Most compounds without a hit are left out; they make up all but 4% or so of the library.
SMILES,DAGLB inh,TAAR1 ag,GPR7 antagonist,TAAR1 antag,MPTP inh,MPTP counter,others
CC(c1nc2ccccc2n1Cc1ccccc1)n1c(-c2cnccn2)nc2ccccc21 (stereo unspecified),/,3,/,-47,0,/,
COc1ccc2nc(-c3ccccc3)cc(C(=O)N3CCC3)c2c1,1,8,/,25,0,/,
CCOC(=O)c1c(CN2CCN(CCO)CC2)n(C)c2cc(Br)c(OC)cc12,3,9,-1,11,68*,-10,MPTP swell DR=i;MPTP cs DR=>80
CC1=C(C)/C(=N\OS(=O)(=O)c2ccccc2)C=CC1=O,-1,/,58*,/,109*,99*,
O=C(NCCCN1CCC(Cc2ccccc2)CC1)C1CCN(S(=O)(=O)N2CCOCC2)CC1,-2,7,-7,5,88*,5,MPTP swell DR=i;MPTP cs DR=61*
Cc1ccccc1CS(=O)(=O)c1nnc([C@H](CC(C)C)NC(=O)OC(C)(C)C)o1,-1,3,16,17,75*,-3,
Cc1cccc(C(=O)Nc2ccccc2SCC(=O)Nc2ccc(C)c(Cl)c2)c1,-2,-1,-6,16,90*,83*,
C1=C(c2ccc(-c3ccccc3)cc2)Nc2ncnn2C1c1ccco1 (stereo unspecified),-97,29,26*,26,58*,9,
COc1cc(CNC2CCCc3ccccc32)cc(OC)c1OC (stereo unspecified),0,2,-3,0,3,/,
Cc1nc(-[n+]2nc(-c3ccncc3)nn2-c2ccccc2)sc1C,/,0,/,-17,3,/,
COC(=O)c1c(NC(=O)c2ccccc2)sc2c1CC(C)(C)NC2(C)C,2,2,-11,2,73*,-5,MPTP swell DR=18*;MPTP cs DR=>80
CCOc1ccc(NC(=O)CN2C(=O)c3cccc4cccc2c34)cc1,/,-1,/,-20,/,/,
O=C(Nc1ccc(Cl)cc1)Nc1ccccc1CC[N+](=O)[O-],1,20,12,16,83*,85*,
O=C(Cc1ccc(S(=O)(=O)N2CCCCC2)s1)Nc1cccc2ccccc12,-2,4,-8,13,+,4,MPTP swell DR=>100;MPTP cs DR=>80
CCN(CC)c1ccc2c(-c3ccc(S(=O)(=O)O)cc3S(=O)(=O)[O-])c3ccc(=[N+](CC)CC)cc-3oc2c1,-19,/,70*,/,64*,1,
O=S(=O)(Nc1ccc(Cl)cc1NS(=O)(=O)c1ccccc1)c1ccccc1,29,4,/,31,89*,65*,
C[C@@H]1CN([C@@H](C)CO)S(=O)(=O)c2ccc(Br)cc2O[C@H]1CN(C)C(=O)Cc1cccnc1,2,3,/,1,0,/,
Cc1nc(C#N)c(N/N=C/c2cccc(Cl)c2)o1,1,16,-17,-6,2,/,
C=CC(C)(C)c1c(O)c(CC=C(C)C)c(O)c2c(=O)c3ccc(O)c(O)c3oc12,19,/,/,/,85*,40*,
Cc1sc2ncnc(N3CCN(S(=O)(=O)c4ccc(F)cc4)CC3)c2c1C,-3,3,-3,19,56*,66*,
COc1ccc(/C=N/NC(=O)c2cc(-c3ccccc3)nc3ccccc23)cc1O,-1,6,-17,40,2,/,
CC(C)NC(=O)C1(C)CSCC(=O)N1Cc1cccc(F)c1 (stereo unspecified),/,3,/,0,0,/,
COc1ccc(S(=O)(=O)N(C)CC(=O)NCCN2CCOCC2)cc1C,1,-1,-12,-1,-1,/,
CCCCCCCCNc1ncnc2[nH]ncc12,1,3,/,-7,71*,71*,
COc1ccc(Cl)cc1C(=O)Nc1ccc(NC(=O)c2ccco2)cc1,0,7,-9,17,1,/,
SMILES,DAGLB inh,TAAR1 ag,GPR7 antagonist,TAAR1 antag,MPTP inh,MPTP counter,others
Cc1ccccc1NC(=O)N(C)[C@H]1C[C@H]2c3[nH]c4c(-c5ccc6c(c5)OCO6)cccc4c3CCN2C(=O)[C@H]1[C@H](C)O,/,5,/,23,/,/,
O=C(Nc1ccc(-c2nc3ccccc3o2)cc1)c1ccc(N2CCOCC2)c([N+](=O)[O-])c1,2,7,-12,-8,87*,64*,
CCn1ccnc1CN(C)Cc1cn(-c2ccc(C)cc2)nc1-c1cccc(C)c1,-3,0,-1,-7,51*,-9,MPTP swell DR=>100;MPTP cs DR=46*
O=C(Nc1ccc(Cl)cc1)Nc1nnc(CSc2ccc(Cl)cc2)s1,-3,12,4,-7,85*,63*,
COc1ccccc1NS(=O)(=O)c1cccc(NC(=O)c2[nH]c(C)c(C(C)=O)c2C)c1,-3,14,-13,43,66*,64*,
N#Cc1c(NC(=O)Cn2c(=O)oc3ccccc32)oc(-c2ccccc2)c1-c1ccccc1,4,5,-15,1,95*,44*,
COC(=O)c1cc(NC(=O)c2cc(-c3ccc(C(F)(F)F)cc3)oc2C(F)(F)F)ccc1N1CCOCC1,1,1,-6,-6,88*,69*,
Cc1nnc(SCC(=O)NC2CCCCC2)n1-c1ccccc1,0,3,/,-13,-1,/,
CCc1cc2c(nc1CC)CCCN2S(=O)(=O)c1ccccc1C,/,3,/,-34,/,/,
Cc1ccc(Cl)cc1N1CCN(C(=O)c2cc3c(=O)[nH]c4ccccc4c3n2C)CC1,2,19,-3,51*,57*,-4,MPTP swell DR=>100;MPTP cs DR=>80
COc1ccccc1Oc1ccc2c(c1)C(=O)N(c1cccc(O)c1)C2=O,1,8,1,25,6,/,
CS(=O)(=O)C1=NSC2=NC(=O)/C(=C\c3cccn3-c3ccc(Cl)cc3)C(=N)N21,20,-2,-16,-5,96*,61*,
Cc1cc(N2CCC(C)CC2)c(F)cc1[N+](=O)[O-],-19,1,-1,-9,0,/,
Cc1cc(O)cc(=O)n1-c1cc(F)c(F)c(F)c1,/,1,/,-11,/,/,
CC(C)C1Cc2c(sc3[nH]c(=S)n(Cc4ccccc4)c(=O)c23)CO1 (stereo unspecified),5,3,-5,2,81*,26*,
S=C(NCc1ccc(Cl)cc1Cl)Nc1ccccc1,-4,9,-4,19,95*,95*,
Cc1cc(N2CCN(C)CC2)nc2ccc(NC(=S)N3CCN(c4cccc(Cl)c4)CC3)cc12,0,7,-2,4,2,/,
Cc1cccc(CN2CCSCCS2(=O)=O)c1,/,0,/,2,/,/,
COc1ccc(-c2nc(NC(C)=O)sc2-c2ccccc2)cc1,0,-2,5,-6,82*,-2,MPTP swell DR=i;MPTP cs DR=>80
CCCCCCc1nc2nc(Cl)c(Cl)nc2[nH]1,-3,8,/,-18,46,/,
O=C(/C=C/C(Cl)(Cl)Cl)Nc1ccc(Cl)cc1,-8,3,/,34,96*,102*,
CC(C)c1ccc(CNc2ccc3c(c2)ncn3C)cc1,5,14,1,-7,56*,58*,
